Assay results as given in ChEMBL document CHEMBL1770136, “A class of novel N-isoquinoline-3-carbonyl-L-amino acid benzylesters: synthesis, anti-tumor evaluation and 3D QSAR analysis” (Eur J Med Chem, 2011).

Assays:
HL-60 = assay: Antiproliferative activity against human HL60 cells after 48 hrs by MTT assay; type: functional, cell-based; conditions: HL-60, 48 h
How it was run: (§1)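 MTT assay in 96-well cultures; HL-60 or HeLa cells at 1×10^4/ml in RPMI-1640 with 10% FCS, penicillin and streptomycin, 37 °C, 5% CO2. After 24 h, medium renewed with compound (final 1 mM to 1 nM) for 48 h, then renewed again for 4 h. Residue dissolved in DMSO, absorbance read; inhibition = (C−T)/C, IC50 computed.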

HeLa = assay: Antiproliferative activity against human HeLa cells after 48 hrs by MTT assay; type: functional, cell-based; how it was run: as §1
CCRF S-180 [1] = assay: Antitumor activity against mouse S180 cells xenografted in ICR mouse assessed as tumor growth inhibition at 100 umol/kg/day, ip qd for 7 days measured 24 hrs after last dose relative to control; type: functional; conditions: CCRF S-180, ip
How it was run: (§2)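 Male ICR mice, 10–12 weeks old. S180 cells from serially passaged ascites; 1×10^7 viable cells in 0.2 ml saline injected subcutaneously at right oxter. Dosing began 24 h later, 10 per group. Daily i.p. dose of 100 µmol/kg in 0.2 ml saline for 7 days; saline and i.p. cytarabine as controls. Tumors excised and weighed 24 h after last dose; inhibition calculated versus saline group.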

CCRF S-180 [2] = assay: Antitumor activity against mouse S180 cells xenografted in ICR mouse assessed as decrease of tumor weight at 100 umol/kg, po qd for 7 days measured 24 hrs after last dose; type: functional
How it was run: (§3)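 S180 solid tumors started as 1×10^7 ascites-derived cells s.c. in male ICR mice, 10–12 weeks old. From 24 h, oral doses of 1, 10 or 100 µmol/kg/day in 0.2 ml saline for 7 days; oral saline negative control, i.p. cytarabine 100 µmol/kg positive control. Tumors weighed 24 h after last dose; n = 12 per table footnote.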

[3] = Apparent permeability from basolateral to apical side of human Caco2 cells up to 120 mins by HPLC analysis; type: ADME, cell-based; conditions: Caco-2
How it was run: (§4)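 Caco-2 monolayers on polycarbonate transwell filters, TEER about 700 Ω cm², rechecked after each test. Compounds in HBSS at final 4 mM on the donor side, 37 °C. Receiver side sampled at 30, 60, 90 and 120 min and measured by HPLC. Papp = dQ/dt·1/(A·C0), area 1 cm²; n = 4.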

[4] = Acute toxicity in ICR mouse assessed as mouse survival at 540 mg/kg, po; type: organism-based; parameters: dose 540 mg/kg, route oral; conditions: in vivo, read-out: Activity
How it was run: (§5)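 Healthy mice were given the compound orally at 15, 90 and 540 mg/kg and observed for 7 days for neurotoxic signs (tremor, twitch, jumping, tetanus, supination) and for deaths. Organs were examined by necropsy on day 7.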

CCRF S-180 [5] = assay: Antitumor activity against mouse S180 cells xenografted in ICR mouse assessed as decrease of tumor weight at 1 umol/kg, po qd for 7 days measured 24 hrs after last dose; type: functional; how it was run: as §3
[6] = Acute toxicity in po dosed ICR mouse assessed as changes in organs after 7 days by necropsy analysis; type: organism-based; conditions: in vivo; how it was run: as §5
[7] = Apparent permeability from apical to basolateral side of human Caco2 cells up to 120 mins by HPLC analysis; type: ADME, cell-based; conditions: Caco-2; how it was run: as §4
Mus musculus [8] = assay: Neurotoxicity in ICR mouse assessed as neurotoxic behavior at 15 to 540 mg/kg, po after 7 days; type: toxicity, organism-based; parameters: dose 15-540 mg/kg, route oral; conditions: in vivo, 168 h; how it was run: as §5
CCRF S-180 [9] = assay: Antitumor activity against mouse S180 cells xenografted in ICR mouse assessed as decrease of tumor weight at 10 umol/kg, po qd for 7 days measured 24 hrs after last dose; type: functional; how it was run: as §3
Mus musculus [10] = assay: Acute toxicity in ICR mouse assessed as changes in organs at 15 to 540 mg/kg, po after 7 days by necropsy analysis; type: organism-based; parameters: dose 15-540 mg/kg, route oral; conditions: in vivo, 168 h; how it was run: as §5
CCRF S-180 [11] = assay: Antitumor activity against mouse S180 cells xenografted in ICR mouse assessed as decrease of tumor weight at 100 umol/kg, ip qd for 7 days measured 24 hrs after last dose; type: functional; how it was run: as §2

SMILES | IC50 (HL-60) | IC50 (HeLa) | inhibition in vivo at 100 µmol/kg (CCRF S-180 [1]) | also measured
NC(=O)C[C@H](NC(=O)c1cc2ccccc2cn1)C(=O)OCc1ccccc1 | 86.9 nM | 216 nM | 36.7% | 
O=C(N[C@@H](Cc1ccc(O)cc1)C(=O)OCc1ccccc1)c1cc2ccccc2cn1 | 99.9 nM | 508 nM | 28% | 
O=C(CC[C@H](NC(=O)c1cc2ccccc2cn1)C(=O)OCc1ccccc1)OCc1ccccc1 | 83.6 nM | 214 nM | 25.2% | 
O=C(C[C@H](NC(=O)c1cc2ccccc2cn1)C(=O)OCc1ccccc1)OCc1ccccc1 | 74 nM | 411 nM | 37.5% | 
CC(C)C[C@H](NC(=O)c1cc2ccccc2cn1)C(=O)OCc1ccccc1 | 72.8 nM | 111 nM | 47.1% | Activity (CCRF S-180 [2]): 0.938 g; Papp B→A at 2 h [3]: 7.12 ×10⁻⁶ cm/s; survival [4]: 100%; Activity (CCRF S-180 [5]): 1.298 g; LD50 at 168 h [6]: > 540 mg/kg; Papp A→B at 2 h [7]: 17.2 ×10⁻⁶ cm/s; Activity (Mus musculus [8]): Non-toxic; Activity (CCRF S-180 [9]): 1.011 g; Activity (Mus musculus [10]): Non-toxic
O=C(N[C@@H](Cc1c[nH]cn1)C(=O)OCc1ccccc1)c1cc2ccccc2cn1 | 87.6 nM | 263 nM | 24.3% | 
O=C(OCc1ccccc1)[C@@H]1CCCN1C(=O)c1cc2ccccc2cn1 | 53.4 nM | 87.7 nM | 44.5% | Activity (CCRF S-180 [2]): 1.021 g; Activity (CCRF S-180 [5]): 1.661 g; Activity (CCRF S-180 [9]): 1.243 g
Nc1ccn([C@@H]2O[C@H](CO)[C@@H](O)[C@@H]2O)c(=O)n1 [CYTARABINE] |  |  | 54.8% | Activity (CCRF S-180 [11]): 0.814 g
O=C(O)c1cc2ccccc2cn1 | 949 nM | 1320 nM | 11.5% | Papp B→A at 2 h [3]: 9.28 ×10⁻⁶ cm/s; Papp A→B at 2 h [7]: 9.47 ×10⁻⁶ cm/s
C[C@H](O)[C@H](NC(=O)c1cc2ccccc2cn1)C(=O)OCc1ccccc1 | 62.2 nM | 98.7 nM | 54.4% | Activity (CCRF S-180 [2]): 0.802 g; Papp B→A at 2 h [3]: 7.05 ×10⁻⁶ cm/s; survival [4]: 100%; Activity (CCRF S-180 [5]): 1.315 g; LD50 at 168 h [6]: > 540 mg/kg; Papp A→B at 2 h [7]: 18.6 ×10⁻⁶ cm/s; Activity (Mus musculus [8]): Non-toxic; Activity (CCRF S-180 [9]): 1.184 g; Activity (Mus musculus [10]): Non-toxic

Now from value to molecule, other results behind:

IC50 (HL-60) | IC50 (HeLa) | SMILES | inhibition in vivo at 100 µmol/kg (CCRF S-180 [1]) | also measured
78.9 nM | 118 nM | CC(C)[C@H](NC(=O)c1cc2ccccc2cn1)C(=O)OCc1ccccc1 | 29.7% | 
44.9 nM | 309 nM | CSCC[C@H](NC(=O)c1cc2ccccc2cn1)C(=O)OCc1ccccc1 | 39.6% | 
96.3 nM | 185 nM | CC[C@@H](C)[C@H](NC(=O)c1cc2ccccc2cn1)C(=O)OCc1ccccc1 | 20.9% | 
84.8 nM | 154 nM | C[C@H](NC(=O)c1cc2ccccc2cn1)C(=O)OCc1ccccc1 | 40.6% | 
44.5 nM | 181 nM | NC(=O)CC[C@H](NC(=O)c1cc2ccccc2cn1)C(=O)OCc1ccccc1 | 11.9% | 
68.2 nM | 196 nM | NCCCC[C@H](NC(=O)c1cc2ccccc2cn1)C(=O)OCc1ccccc1 | 17.1% | 
66.1 nM | 396 nM | O=C(N[C@@H](Cc1c[nH]c2ccccc12)C(=O)OCc1ccccc1)c1cc2ccccc2cn1 | 36.9% | 
57.4 nM | 195 nM | O=C(CNC(=O)c1cc2ccccc2cn1)OCc1ccccc1 | 16.1% | 
70.4 nM | 135 nM | O=C(N[C@@H](CO)C(=O)OCc1ccccc1)c1cc2ccccc2cn1 | 40.4% | 
91.8 nM | 151 nM | O=C(N[C@@H](Cc1ccccc1)C(=O)OCc1ccccc1)c1cc2ccccc2cn1 | 30.1% | 
